Source: ChEMBL document CHEMBL4304834, “3-Amino-chromanes and Tetrahydroquinolines as Selective 5-HT2B, 5-HT7, or σ1 Receptor Ligands” (ACS Med Chem Lett, 2019)

Key:
Format in all cases: cell-based
[1] = biological target: T1, Alpha-2C adrenergic receptor (Homo sapiens) (UniProt P18825); experiment: Displacement of [3H]-Rauwolscine from human recombinant adrenergic Alpha2C receptor expressed in stable MDCK cells at 10 uM after 90 mins by microbeta scintillation counting method relative to control
T1 sequence (whole entry): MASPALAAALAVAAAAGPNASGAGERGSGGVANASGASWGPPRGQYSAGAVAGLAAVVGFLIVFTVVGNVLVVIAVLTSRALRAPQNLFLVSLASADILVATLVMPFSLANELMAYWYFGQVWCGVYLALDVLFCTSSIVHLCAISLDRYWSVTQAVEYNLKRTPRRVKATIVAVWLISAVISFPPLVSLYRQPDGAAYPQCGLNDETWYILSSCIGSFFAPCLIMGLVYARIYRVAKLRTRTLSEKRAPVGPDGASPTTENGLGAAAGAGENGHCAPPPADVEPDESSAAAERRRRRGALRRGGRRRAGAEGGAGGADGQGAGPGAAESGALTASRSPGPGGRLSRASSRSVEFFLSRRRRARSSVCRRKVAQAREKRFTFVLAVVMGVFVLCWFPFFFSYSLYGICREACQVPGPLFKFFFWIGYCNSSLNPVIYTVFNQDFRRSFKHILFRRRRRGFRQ

[2] = biological target: 5-hydroxytryptamine receptor 1D (Homo sapiens, UniProt P28221); experiment: Displacement of [3H]5-CT from human recombinant 5-HT1D receptor transiently expressed in HEKT cells at 10 uM after 90 mins by microbeta scintillation counting method relative to control
Sequence of 5-hydroxytryptamine receptor 1D (P28221 whole entry): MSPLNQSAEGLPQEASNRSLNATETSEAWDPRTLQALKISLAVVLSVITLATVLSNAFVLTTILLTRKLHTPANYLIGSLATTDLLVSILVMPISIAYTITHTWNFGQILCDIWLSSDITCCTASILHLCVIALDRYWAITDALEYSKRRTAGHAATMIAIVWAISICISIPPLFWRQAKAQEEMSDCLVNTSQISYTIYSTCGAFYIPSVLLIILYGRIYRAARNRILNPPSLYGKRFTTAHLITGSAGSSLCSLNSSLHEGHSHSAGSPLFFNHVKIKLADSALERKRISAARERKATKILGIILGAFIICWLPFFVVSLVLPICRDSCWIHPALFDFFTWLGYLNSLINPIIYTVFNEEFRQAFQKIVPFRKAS

[3] = biological target: T2, Alpha-1A adrenergic receptor (Homo sapiens, UniProt P35348); experiment: Displacement of [3H]-Prazosin from human recombinant adrenergic alpha1A receptor expressed in cells after 90 mins by microbeta scintillation counting method
T2 sequence (P35348 whole entry): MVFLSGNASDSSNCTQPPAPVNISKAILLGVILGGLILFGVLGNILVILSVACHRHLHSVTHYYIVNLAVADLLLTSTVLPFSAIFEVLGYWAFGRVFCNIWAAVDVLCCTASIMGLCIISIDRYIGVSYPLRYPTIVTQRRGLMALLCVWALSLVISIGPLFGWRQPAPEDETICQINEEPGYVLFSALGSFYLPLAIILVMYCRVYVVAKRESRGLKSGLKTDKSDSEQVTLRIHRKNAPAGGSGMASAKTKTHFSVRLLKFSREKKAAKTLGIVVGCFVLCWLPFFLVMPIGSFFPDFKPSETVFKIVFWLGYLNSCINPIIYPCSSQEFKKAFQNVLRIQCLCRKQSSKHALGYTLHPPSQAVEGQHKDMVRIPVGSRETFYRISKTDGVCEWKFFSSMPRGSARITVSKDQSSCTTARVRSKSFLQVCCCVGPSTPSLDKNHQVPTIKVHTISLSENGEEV
In short: (§1)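 Radioligand binding was run by the NIMH Psychoactive Drug Screening Program. Compounds were first screened at 10 μM. Those giving ≥50% binding were taken to full competition curves. Ki is reported as pKi from a sigmoidal curve fit of triplicate measurements in a single experiment; the error is the curve-fit error.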

[4] = biological target: Sodium-dependent noradrenaline transporter (Homo sapiens, UniProt P23975); experiment: Displacement of [3H]-Nisoxetine from human recombinant NET receptor expressed in stable HEK cells after 90 mins by microbeta scintillation counting method
Sequence of Sodium-dependent noradrenaline transporter (P23975 whole entry): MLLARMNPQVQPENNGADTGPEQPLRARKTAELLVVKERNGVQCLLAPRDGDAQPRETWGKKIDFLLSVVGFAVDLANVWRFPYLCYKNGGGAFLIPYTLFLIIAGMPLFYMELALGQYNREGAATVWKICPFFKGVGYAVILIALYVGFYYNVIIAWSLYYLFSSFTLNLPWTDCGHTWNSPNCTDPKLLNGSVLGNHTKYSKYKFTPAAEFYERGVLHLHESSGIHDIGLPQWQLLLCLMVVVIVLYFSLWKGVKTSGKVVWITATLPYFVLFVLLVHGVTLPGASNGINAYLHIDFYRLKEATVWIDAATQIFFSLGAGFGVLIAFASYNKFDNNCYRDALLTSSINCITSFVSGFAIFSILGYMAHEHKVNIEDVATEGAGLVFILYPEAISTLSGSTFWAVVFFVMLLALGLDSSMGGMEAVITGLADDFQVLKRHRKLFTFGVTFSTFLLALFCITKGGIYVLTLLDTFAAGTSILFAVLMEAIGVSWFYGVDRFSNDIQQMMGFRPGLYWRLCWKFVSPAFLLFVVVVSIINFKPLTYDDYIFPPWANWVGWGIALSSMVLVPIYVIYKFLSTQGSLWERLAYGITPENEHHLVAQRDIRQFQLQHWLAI
In short: (§2)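 Radioligand binding run by the NIMH Psychoactive Drug Screening Program. […] Otherwise Ki comes from sigmoidal curve fits of triplicate measurements in a single experiment, or is averaged over repeated experiments each run in triplicate.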

[5] = biological target: T3, Muscarinic acetylcholine receptor M5 (Homo sapiens, UniProt P08912); experiment: Displacement of [3H]-QNB/[3H]-NMS from human recombinant Muscarinic acetylcholine M5 receptor expressed in stable CHO cells after 90 mins by microbeta scintillation counting method; in short: as §1
T3 sequence (P08912 whole entry): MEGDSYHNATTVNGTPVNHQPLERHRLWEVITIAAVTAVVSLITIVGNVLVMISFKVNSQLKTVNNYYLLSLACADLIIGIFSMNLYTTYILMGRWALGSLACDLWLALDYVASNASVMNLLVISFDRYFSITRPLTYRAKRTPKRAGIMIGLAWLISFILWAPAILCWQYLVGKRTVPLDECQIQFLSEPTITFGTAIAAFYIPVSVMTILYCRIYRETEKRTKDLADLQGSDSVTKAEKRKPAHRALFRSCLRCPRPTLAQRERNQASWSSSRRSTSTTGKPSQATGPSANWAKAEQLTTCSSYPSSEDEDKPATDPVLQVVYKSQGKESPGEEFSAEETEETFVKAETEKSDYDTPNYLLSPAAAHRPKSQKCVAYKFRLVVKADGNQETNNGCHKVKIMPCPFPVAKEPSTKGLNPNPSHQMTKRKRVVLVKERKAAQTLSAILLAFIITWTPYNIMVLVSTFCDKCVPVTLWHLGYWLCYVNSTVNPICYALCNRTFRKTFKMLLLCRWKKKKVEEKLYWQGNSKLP

[6] = biological target: Beta-2 adrenergic receptor (Homo sapiens, UniProt P07550); experiment: Displacement of [3H]-CGP12177 from human recombinant adrenergic Beta2 receptor expressed in Flp-In HEK cells after 90 mins by microbeta scintillation counting method; in short: as §2
Sequence of Beta-2 adrenergic receptor (P07550 whole entry): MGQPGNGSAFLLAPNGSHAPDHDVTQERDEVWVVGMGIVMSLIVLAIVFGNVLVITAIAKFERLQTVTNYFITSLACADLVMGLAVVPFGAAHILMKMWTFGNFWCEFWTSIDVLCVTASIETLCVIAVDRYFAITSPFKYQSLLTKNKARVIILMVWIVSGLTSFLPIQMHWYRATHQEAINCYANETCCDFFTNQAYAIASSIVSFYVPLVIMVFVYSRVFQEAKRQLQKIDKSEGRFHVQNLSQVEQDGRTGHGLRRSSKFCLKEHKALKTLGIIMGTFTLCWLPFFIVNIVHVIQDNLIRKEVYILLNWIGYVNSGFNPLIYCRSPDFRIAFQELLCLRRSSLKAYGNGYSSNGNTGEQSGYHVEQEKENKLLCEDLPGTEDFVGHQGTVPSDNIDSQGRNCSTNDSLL

[7] = biological target: T4, Muscarinic acetylcholine receptor M1 (Homo sapiens, UniProt P11229); experiment: Displacement of [3H]-QNB/[3H]-NMS from human recombinant Muscarinic acetylcholine M1 receptor expressed in stable CHO cells after 90 mins by microbeta scintillation counting method; in short: as §1
T4 sequence (P11229 whole entry): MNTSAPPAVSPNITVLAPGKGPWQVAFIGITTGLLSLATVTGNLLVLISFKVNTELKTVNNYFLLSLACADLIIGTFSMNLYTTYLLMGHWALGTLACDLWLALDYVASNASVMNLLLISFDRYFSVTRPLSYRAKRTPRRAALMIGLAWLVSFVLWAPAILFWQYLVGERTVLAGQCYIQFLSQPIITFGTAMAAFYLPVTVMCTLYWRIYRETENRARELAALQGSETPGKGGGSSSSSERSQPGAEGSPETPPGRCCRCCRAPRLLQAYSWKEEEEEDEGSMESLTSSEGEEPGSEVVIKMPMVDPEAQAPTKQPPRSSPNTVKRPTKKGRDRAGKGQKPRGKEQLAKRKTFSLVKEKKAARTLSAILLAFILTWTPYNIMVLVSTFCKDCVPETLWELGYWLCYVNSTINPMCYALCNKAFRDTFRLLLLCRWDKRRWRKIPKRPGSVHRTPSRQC

[8] = biological target: D(2) dopamine receptor (Homo sapiens, UniProt P14416); experiment: Displacement of [3H]-N-methylspiperone from human recombinant dopamine D2 receptor expressed in stable fibroblast cells at 10 uM after 90 mins by microbeta scintillation counting method relative to control; in short: as §2
Sequence of D(2) dopamine receptor (P14416 whole entry): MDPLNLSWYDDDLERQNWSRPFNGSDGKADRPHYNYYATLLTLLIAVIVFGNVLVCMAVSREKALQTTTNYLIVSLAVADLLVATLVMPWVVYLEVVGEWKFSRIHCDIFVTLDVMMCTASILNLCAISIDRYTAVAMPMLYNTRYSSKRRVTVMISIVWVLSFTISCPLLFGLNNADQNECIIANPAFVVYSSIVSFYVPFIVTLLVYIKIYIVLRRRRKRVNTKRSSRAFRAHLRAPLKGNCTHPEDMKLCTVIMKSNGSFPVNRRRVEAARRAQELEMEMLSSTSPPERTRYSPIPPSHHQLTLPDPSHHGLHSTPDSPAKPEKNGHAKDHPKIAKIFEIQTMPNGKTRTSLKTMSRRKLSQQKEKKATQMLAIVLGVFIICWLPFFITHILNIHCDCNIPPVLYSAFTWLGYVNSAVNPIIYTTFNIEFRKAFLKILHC

[9] = biological target: Histamine H2 receptor (Homo sapiens, UniProt P25021); experiment: Displacement of [125I]-Iodoaminopotentidine from human recombinant histamine H2 receptor expressed in stable HEK cells at 10 uM after 90 mins by microbeta scintillation counting method relative to control; in short: as §2
Sequence of Histamine H2 receptor (P25021 whole entry): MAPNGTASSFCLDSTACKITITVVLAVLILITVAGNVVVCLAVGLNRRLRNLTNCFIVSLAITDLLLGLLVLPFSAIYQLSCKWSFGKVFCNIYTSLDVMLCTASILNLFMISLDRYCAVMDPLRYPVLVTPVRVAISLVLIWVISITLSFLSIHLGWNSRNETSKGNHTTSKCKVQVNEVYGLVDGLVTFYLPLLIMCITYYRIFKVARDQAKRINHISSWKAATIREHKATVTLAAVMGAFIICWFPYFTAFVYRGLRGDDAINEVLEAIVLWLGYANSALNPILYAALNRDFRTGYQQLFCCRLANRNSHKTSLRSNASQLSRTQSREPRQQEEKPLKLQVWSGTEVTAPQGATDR

[10] = biological target: Delta-type opioid receptor (Homo sapiens, UniProt P41143); experiment: Displacement of [3H]-DADLE from human recombinant DOR receptor expressed in stable HEK cells at 10 uM after 90 mins by microbeta scintillation counting method relative to control; in short: as §2
Sequence of Delta-type opioid receptor (P41143 whole entry): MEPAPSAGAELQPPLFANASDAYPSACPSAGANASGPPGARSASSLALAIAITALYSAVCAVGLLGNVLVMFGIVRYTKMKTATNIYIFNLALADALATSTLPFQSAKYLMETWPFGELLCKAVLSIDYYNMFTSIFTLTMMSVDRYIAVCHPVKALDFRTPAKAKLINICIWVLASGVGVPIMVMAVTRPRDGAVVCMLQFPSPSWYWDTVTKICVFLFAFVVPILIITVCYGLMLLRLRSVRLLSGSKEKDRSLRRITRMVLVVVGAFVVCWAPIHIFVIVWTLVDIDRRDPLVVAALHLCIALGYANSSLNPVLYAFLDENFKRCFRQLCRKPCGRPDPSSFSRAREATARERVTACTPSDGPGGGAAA

Compound | inhibition [1] [%] | inhibition [2] [%] | Ki [3] [µM] | Ki [4] [µM] | Ki [5] [µM] | Ki [6] [µM] | Ki [7] [µM] | inhibition [8] [%] | inhibition [9] [%] | inhibition [10] [%]
CC[C@H]1c2cc(C)ccc2OC[C@@]1(C)N (racemic) | < 50 | < 50 | > 10 | 0.316 | > 10 | > 10 | > 10 | < 50 | < 50 | < 50
COc1cc(OC)c2c(c1)OC[C@@]1(C)NCC[C@@H]21 (racemic) | < 50 | < 50 | > 10 | > 10 | > 10 | 0.575 | > 10 | < 50 | < 50 | < 50
C[C@@]12CN(c3ccccc3)c3ccccc3[C@@H]1CCN2 (racemic) |  |  | > 10 | 1.58 | > 10 | > 10 | > 10 |  |  | 
CC[C@H]1c2cc(OC)ccc2CC[C@@]1(C)N (racemic) | < 50 | < 50 | > 10 | 2.51 | > 10 | 5.01 | > 10 | < 50 | < 50 | < 50
CC[C@H]1c2ccccc2N(c2ccccc2)C[C@@]1(C)N (racemic) |  |  | 1.58 | 0.398 | > 10 | > 10 | > 10 |  |  | 
